From ChEMBL document CHEMBL1122125, “Synthesis and in vivo antitumor activity of potential 5-fluorouracil prodrugs” (1982)

How the values were obtained:
Type in all cases: functional
Mus musculus [1] = experiment: Antitumor activity was determined for average weight on day 1 against P-388 leukemia in mice at a dose of 640 mg/kg
Summary of the method: (§1)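 Male B6D2F1J mice, groups of 5, inoculated ip with 10⁶ P-388 cells on day 0. Drug given ip on days 1-4 (qd × 4) in sterile saline, or in 10% Tween 80 for the poorly water-soluble thioether. Average weight per mouse recorded on day 1, with reweighing on day 7 for percent weight change. Untreated control groups had 10-17 animals per experiment.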

Mus musculus [2] = experiment: Antitumor activity was determined for 7-day average percent weight change against P-388 leukemia in mice at a dose of 640 mg/kg
Summary of the method: (§2)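 Male B6D2F1J mice given 10⁶ P-388 cells ip on day 0, then treated ip once daily on days 1-4 (qd × 4), 5 mice per dose group. Compounds dosed in sterile saline, except one lipophilic thioether given in 10% Tween 80. Mice weighed on days 1 and 7; mean weight per mouse on day 1 and 7-day weight change reported in g and as percent.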

Mus musculus [3] = experiment: Percent increase in life span against P-388 leukemia in mice was determined at a dose of 80 mg/kg; conditions: P388
Summary of the method: (§3)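 Male B6D2F1J mice, 5 per dose group, received 10⁶ P-388 cells ip on day 0. Dosing was ip qd × 4 on days 1-4 in sterile saline, or 10% Tween 80 for the butyl thioether. Median survival times of treated (T) and untreated control (C, 10-17 mice) groups were compared: %ILS = [(T/C) − 1]100. Weights taken on days 1 and 7.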

Mus musculus [4] = experiment: Antitumor activity was determined for survival range of mice against P-388 leukemia in mice at a dose of 640 mg/kg
Summary of the method: (§4)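 Male B6D2F1J mice implanted ip with 10⁶ P-388 cells on day 0; test agents given ip on days 1–4 (qd × 4) in sterile saline, or in 10% Tween 80 for the lipophilic thioether. Groups of 5 treated mice, with 10–17 untreated controls per experiment. Mice weighed on days 1 and 7 to give the 7-day weight change in g and %. Survival recorded in days as median and range.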

Mus musculus [5] = experiment: Antitumor activity was determined for survival range of mice against P-388 leukemia in mice at a dose of 40 mg/kg; summary of the method: as §4
Mus musculus [6] = experiment: Percent increase in life span against P-388 leukemia in mice was determined at a dose of 640 mg/kg; conditions: P388; summary of the method: as §3
Mus musculus [7] = experiment: Antitumor activity was determined for 7-day average percent weight change against P-388 leukemia in mice at a dose of 40 mg/kg; summary of the method: as §2
L1210 = experiment: Evaluated for cytotoxicity against L1210 mouse leukemia cells; conditions: read-out: ID50 (the source's name)
Summary of the method: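 L1210 murine leukemia cells in Eagle's minimal essential medium with 15% fetal calf serum, streptomycin (100 μg/mL), penicillin (100 units/mL) and 0.05 mM 2-mercaptoethanol. Cells counted by Coulter counter after 48 h exposure. ID50 is the 50% growth-inhibitory dose. Triplicate assays, standard deviation ±10%.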

Mus musculus [8] = experiment: Percent increase in life span against P-388 leukemia in mice was determined at a dose of 40 mg/kg; conditions: P388; summary of the method: as §3
Mus musculus [9] = experiment: Antitumor activity was determined for average weight on day 1 against P-388 leukemia in mice at a dose of 80 mg/kg; summary of the method: as §1
Mus musculus [10] = experiment: Antitumor activity was determined for survival range of mice against P-388 leukemia in mice at a dose of 80 mg/kg
Summary of the method: (§5)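 Male B6D2F1J mice, 5 per dose group, implanted ip with 10⁶ P-388 leukemia cells on day 0. Drug given ip daily on days 1-4 (qd × 4) in sterile saline, or in 10% Tween 80 for the butyl thioether. Survival range recorded in days. Untreated control groups had 10-17 animals per experiment. Mice weighed on days 1 and 7.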

Mus musculus [11] = experiment: Antitumor activity was determined for median survival of mice against P-388 leukemia in mice at a dose of 160 mg/kg; summary of the method: as §4
Mus musculus [12] = experiment: Antitumor activity was determined for 7-day average percent weight change against P-388 leukemia in mice at a dose of 80 mg/kg; summary of the method: as §2
Mus musculus [13] = experiment: Antitumor activity was determined for 7-day average percent weight change against P-388 leukemia in mice at a dose of 160 mg/kg; summary of the method: as §2
Mus musculus [14] = experiment: Antitumor activity was determined for average 7-day weight change against P-388 leukemia in mice at a dose of 40 mg/kg; summary of the method: as §2
Mus musculus [15] = experiment: Antitumor activity was determined for survival range of mice against P-388 leukemia in mice at a dose of 320 mg/kg; summary of the method: as §4
Mus musculus [16] = experiment: Percent increase in life span against P-388 leukemia in mice was determined at a dose of 320 mg/kg; conditions: P388; summary of the method: as §3
Mus musculus [17] = experiment: Antitumor activity was determined for average 7-day weight change against P-388 leukemia in mice at a dose of 80 mg/kg; summary of the method: as §2
Mus musculus [18] = experiment: Antitumor activity was determined for median survival of mice against P-388 leukemia in mice at a dose of 40 mg/kg; summary of the method: as §4
Mus musculus [19] = experiment: Percent increase in life span against P-388 leukemia in mice was determined at a dose of 160 mg/kg; conditions: P388; summary of the method: as §3
Mus musculus [20] = experiment: Antitumor activity was determined for average weight on day 1 against P-388 leukemia in mice at a dose of 160 mg/kg; summary of the method: as §2
Mus musculus [21] = experiment: Antitumor activity was determined for median survival of mice against P-388 leukemia in mice at a dose of 80 mg/kg; summary of the method: as §4
Mus musculus [22] = experiment: Antitumor activity was determined for average weight on day 1 against P-388 leukemia in mice at a dose of 40 mg/kg; summary of the method: as §1
Mus musculus [23] = experiment: Antitumor activity was determined for average 7-day weight change against P-388 leukemia in mice at a dose of 160 mg/kg; summary of the method: as §2
Mus musculus [24] = experiment: Antitumor activity was determined for 7-day average percent weight change against P-388 leukemia in mice at a dose of 320 mg/kg; summary of the method: as §2
Mus musculus [25] = experiment: Antitumor activity was determined for average weight on day 1 against P-388 leukemia in mice at a dose of 320 mg/kg; summary of the method: as §1
Mus musculus [26] = experiment: Antitumor activity was determined for median survival of mice against P-388 leukemia in mice at a dose of 640 mg/kg; summary of the method: as §4
Mus musculus [27] = experiment: Antitumor activity was determined for median survival of mice against P-388 leukemia in mice at a dose of 320 mg/kg; summary of the method: as §4
Mus musculus [28] = experiment: Antitumor activity was determined for survival range of mice against P-388 leukemia in mice at a dose of 160 mg/kg; summary of the method: as §4
Mus musculus [29] = experiment: Percent increase in life span against P-388 leukemia in mice was determined at a dose of 8 mg/kg; conditions: P388; summary of the method: as §3
Mus musculus [30] = experiment: Percent increase in life span against P-388 leukemia in mice was determined at a dose of 2 mg/kg; conditions: P388; summary of the method: as §3
Mus musculus [31] = experiment: Antitumor activity was determined for average 7-day weight change against P-388 leukemia in mice at a dose of 2 mg/kg; summary of the method: as §2
Mus musculus [32] = experiment: Antitumor activity was determined for 7-day average percent weight change against P-388 leukemia in mice at a dose of 2 mg/kg; summary of the method: as §2
Mus musculus [33] = experiment: Antitumor activity was determined for average weight on day 1 against P-388 leukemia in mice at a dose of 4 mg/kg; summary of the method: as §1
Mus musculus [34] = experiment: Antitumor activity was determined for survival range of mice against P-388 leukemia in mice at a dose of 2 mg/kg; summary of the method: as §4
Mus musculus [35] = experiment: Antitumor activity was determined for median survival of mice against P-388 leukemia in mice at a dose of 8 mg/kg; summary of the method: as §4
Mus musculus [36] = experiment: Antitumor activity was determined for average weight on day 1 against P-388 leukemia in mice at a dose of 8 mg/kg; summary of the method: as §1
Mus musculus [37] = experiment: Antitumor activity was determined for survival range of mice against P-388 leukemia in mice at a dose of 8 mg/kg; summary of the method: as §5
Mus musculus [38] = experiment: Percent increase in life span against P-388 leukemia in mice was determined at a dose of 4 mg/kg; conditions: P388; summary of the method: as §3
Mus musculus [39] = experiment: Antitumor activity was determined for average 7-day weight change against P-388 leukemia in mice at a dose of 8 mg/kg; summary of the method: as §2
Mus musculus [40] = experiment: Antitumor activity was determined for survival range of mice against P-388 leukemia in mice at a dose of 4 mg/kg; summary of the method: as §4
Mus musculus [41] = experiment: Antitumor activity was determined for average weight on day 1 against P-388 leukemia in mice at a dose of 2 mg/kg; summary of the method: as §1
Mus musculus [42] = experiment: Antitumor activity was determined for average 7-day weight change against P-388 leukemia in mice at a dose of 4 mg/kg; summary of the method: as §2
Mus musculus [43] = experiment: Antitumor activity was determined for median survival of mice against P-388 leukemia in mice at a dose of 2 mg/kg; summary of the method: as §4
Mus musculus [44] = experiment: Antitumor activity was determined for median survival of mice against P-388 leukemia in mice at a dose of 4 mg/kg; summary of the method: as §4
Mus musculus [45] = experiment: Antitumor activity was determined for 7-day average percent weight change against P-388 leukemia in mice at a dose of 4 mg/kg; summary of the method: as §2
Mus musculus [46] = experiment: Antitumor activity was determined for 7-day average percent weight change against P-388 leukemia in mice at a dose of 8 mg/kg; summary of the method: as §2
Mus musculus [47] = experiment: Antitumor activity was determined for average 7-day weight change against P-388 leukemia in mice at a dose of 320 mg/kg; summary of the method: as §2
Mus musculus [48] = experiment: Antitumor activity was determined for average 7-day weight change against P-388 leukemia in mice at a dose of 640 mg/kg; summary of the method: as §2

Row | SMILES | Average weight (Mus musculus [1]) | Weight change (Mus musculus [2]) | ILS at 80 mg/kg (Mus musculus [3]) | Survival range (Mus musculus [4]) | ILS at 640 mg/kg (Mus musculus [6]) | IC50 (L1210) | Average weight (Mus musculus [9]) | Survival range (Mus musculus [10]) | Survival median (Mus musculus [11]) | Weight change (Mus musculus [12]) | Weight change (Mus musculus [13]) | Survival range (Mus musculus [15]) | ILS at 320 mg/kg (Mus musculus [16]) | Average weight (Mus musculus [17]) | ILS at 160 mg/kg (Mus musculus [19]) | Average weight (Mus musculus [20]) | Survival median (Mus musculus [21]) | Average weight (Mus musculus [23]) | Weight change (Mus musculus [24]) | Average weight (Mus musculus [25]) | other results
1 | O=c1[nH]c(=O)n(C2OC[C@@H](O)[C@H]2O)cc1F (stereo partly drawn) | 25.6 g mouse-1 | -9% | 16% | 17 | 75% | 130 µM | 24.2 g mouse-1 | 11 | 15 | 11% | 8% | 16 | 41% | 2.6 g mouse-1 | 25% | 24.2 g mouse-1 | 14 | 1.6 g mouse-1 | 1% | 25.8 g mouse-1 | Survival range (Mus musculus [5]): 12; Weight change (Mus musculus [7]): 12%; ILS at 40 mg/kg (Mus musculus [8]): 0%; Average weight (Mus musculus [14]): 3 g mouse-1; Survival median (Mus musculus [18]): 12; Average weight (Mus musculus [22]): 25.2 g mouse-1; Survival median (Mus musculus [26]): 21; Survival median (Mus musculus [27]): 17; Survival range (Mus musculus [28]): 14
2 | O=c1[nH]c(=O)n([C@@H]2O[C@H](CO)[C@@H](O)[C@H]2O)cc1F [5-FLUOROURIDINE] |  |  |  |  |  | 0.0024 µM |  |  |  |  |  |  |  |  |  |  |  |  |  |  | ILS at 8 mg/kg (Mus musculus [29]): 91%; ILS at 2 mg/kg (Mus musculus [30]): 66%; Average weight (Mus musculus [31]): 1.2 g mouse-1; Weight change (Mus musculus [32]): 5%; Average weight (Mus musculus [33]): 26.4 g mouse-1; Survival range (Mus musculus [34]): 18; Survival median (Mus musculus [35]): 23; Average weight (Mus musculus [36]): 25.8 g mouse-1; Survival range (Mus musculus [37]): 21; ILS at 4 mg/kg (Mus musculus [38]): 75%; Average weight (Mus musculus [39]): -6 g mouse-1; Survival range (Mus musculus [40]): 18; Average weight (Mus musculus [41]): 26 g mouse-1; Average weight (Mus musculus [42]): -3.2 g mouse-1; Survival median (Mus musculus [43]): 20; Survival median (Mus musculus [44]): 21; Weight change (Mus musculus [45]): -12%; Weight change (Mus musculus [46]): -23%
3 | C[C@H]1O[C@@H](n2cc(F)c(=O)[nH]c2=O)[C@H](O)[C@@H]1O [DOXIFLURIDINE] | 27 g mouse-1 | -21% | 18% | 9 | 54% | 140 µM | 28.6 g mouse-1 | 11 | 15 | 7% | 2% | 15 | 54% | 2.2 g mouse-1 | 36% | 26.8 g mouse-1 | 13 | 0.4 g mouse-1 | -5% | 26.2 g mouse-1 | Average weight (Mus musculus [47]): -1.4 g mouse-1; Average weight (Mus musculus [48]): -5.6 g mouse-1; Survival median (Mus musculus [26]): 17; Survival median (Mus musculus [27]): 17; Survival range (Mus musculus [28]): 14
